Legend:
Assay type in all cases: cell-based, HEK293
Mu-type opioid receptor [1] = biological target: Mu-type opioid receptor (Rattus norvegicus, UniProt P33535, K303E); experiment: Displacement of [3H]- diprenorphine from mu-K303E-receptor expressed in HEK 293 cells
Mu-type opioid receptor [2] = biological target: Mu-type opioid receptor (Rattus norvegicus, UniProt P33535, W318A); experiment: Displacement of [3H]- diprenorphine from mu-W318A-receptor expressed in HEK 293 cells
[3] = biological target: Delta-type opioid receptor (Mus musculus, UniProt P32300); experiment: Displacement of [3H]- diprenorphine from delta receptor expressed in HEK 293 cells
How it was run: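 HEK-293 cells transiently transfected with wild-type or mutant receptor cDNA by calcium phosphate were harvested 60-72 h later and suspended in 25 mM HEPES, pH 7.4. […] Nonspecific binding was defined with 1 μM NTI. Bound ligand was filtered on PEI-soaked GF/B and counted.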

[4] = biological target: Delta-type opioid receptor (Mus musculus, UniProt P32300, W284E); experiment: Displacement of [3H]- diprenorphine from delta-W284E-receptor expressed in HEK 293 cells
How it was run: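 HEK-293 cells transiently transfected with wild-type or mutant receptor cDNA by calcium phosphate were harvested 60-72 h later and suspended in 25 mM HEPES, pH 7.4. Nonspecific binding was defined with 1 μM NTI. Bound ligand was filtered on PEI-soaked GF/B and counted.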

[5] = biological target: Kappa-type opioid receptor (Rattus norvegicus, UniProt P34975, E297A); experiment: Displacement of [3H]diprenorphine from k-E297A-receptor expressed in HEK 293 cells
[6] = biological target: Kappa-type opioid receptor (Rattus norvegicus, UniProt P34975, Y312A); experiment: Displacement of [3H]diprenorphine from k-Y312A-receptor expressed in HEK 293 cells
[7] = biological target: Kappa-type opioid receptor (Rattus norvegicus, UniProt P34975); experiment: Displacement of [3H]diprenorphine from opioid receptor kappa 1 expressed in HEK 293 cells
Mu-type opioid receptor [8] = biological target: Mu-type opioid receptor (Rattus norvegicus, UniProt P33535); experiment: Displacement of [3H]- diprenorphine from mu-receptor expressed in HEK 293 cells
Chain of Mu-type opioid receptor (Rattus norvegicus, UniProt P33535) (P33535 whole entry): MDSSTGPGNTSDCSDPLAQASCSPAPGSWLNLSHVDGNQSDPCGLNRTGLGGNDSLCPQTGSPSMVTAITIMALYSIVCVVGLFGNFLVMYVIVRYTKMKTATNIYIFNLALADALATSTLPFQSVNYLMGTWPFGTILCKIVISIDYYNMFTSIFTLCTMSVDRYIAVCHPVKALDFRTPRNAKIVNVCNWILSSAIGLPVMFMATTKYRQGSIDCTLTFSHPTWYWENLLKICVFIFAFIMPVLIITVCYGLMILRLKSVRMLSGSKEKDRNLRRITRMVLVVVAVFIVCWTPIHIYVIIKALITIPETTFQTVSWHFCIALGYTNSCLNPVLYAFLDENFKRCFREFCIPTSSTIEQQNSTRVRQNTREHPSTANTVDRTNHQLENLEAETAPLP

Chain of Delta-type opioid receptor (Mus musculus, UniProt P32300) (P32300 whole entry): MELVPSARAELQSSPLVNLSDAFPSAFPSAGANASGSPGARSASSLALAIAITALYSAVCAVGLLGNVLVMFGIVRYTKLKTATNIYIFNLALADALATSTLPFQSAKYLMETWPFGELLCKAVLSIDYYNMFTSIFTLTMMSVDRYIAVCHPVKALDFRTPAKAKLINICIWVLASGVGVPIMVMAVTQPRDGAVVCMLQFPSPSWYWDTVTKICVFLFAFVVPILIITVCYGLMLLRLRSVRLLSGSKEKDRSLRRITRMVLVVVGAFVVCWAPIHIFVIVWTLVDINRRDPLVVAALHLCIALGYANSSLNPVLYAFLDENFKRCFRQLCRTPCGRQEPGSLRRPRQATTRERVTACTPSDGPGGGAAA
Chain of Kappa-type opioid receptor (Rattus norvegicus, UniProt P34975) (P34975 whole entry): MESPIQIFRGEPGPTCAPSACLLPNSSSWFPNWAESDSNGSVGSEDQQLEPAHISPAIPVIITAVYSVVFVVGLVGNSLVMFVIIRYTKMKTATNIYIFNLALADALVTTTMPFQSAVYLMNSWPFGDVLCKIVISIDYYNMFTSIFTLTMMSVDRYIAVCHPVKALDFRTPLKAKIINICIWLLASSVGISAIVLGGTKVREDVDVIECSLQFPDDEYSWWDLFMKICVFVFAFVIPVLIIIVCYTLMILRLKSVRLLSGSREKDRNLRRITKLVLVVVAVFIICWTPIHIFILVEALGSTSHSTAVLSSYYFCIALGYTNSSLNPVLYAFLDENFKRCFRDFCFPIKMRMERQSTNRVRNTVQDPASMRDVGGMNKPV
Chain of Kappa-type opioid receptor (Rattus norvegicus, UniProt P34975, Y312A) (P34975 whole entry Y312A): as the sequence (P34975 whole entry) above, with Y312A counted along it
Chain of Delta-type opioid receptor (Mus musculus, UniProt P32300, W284E) (P32300 whole entry W284E): as the sequence (P32300 whole entry) above, with W284E counted along it
Chain of Kappa-type opioid receptor (Rattus norvegicus, UniProt P34975, E297A) (P34975 whole entry E297A): as the sequence (P34975 whole entry) above, with E297A counted along it
Chain of Mu-type opioid receptor (Rattus norvegicus, UniProt P33535, W318A) (P33535 whole entry W318A): as the sequence (P33535 whole entry) above, with W318A counted along it
Chain of Mu-type opioid receptor (Rattus norvegicus, UniProt P33535, K303E) (P33535 whole entry K303E): as the sequence (P33535 whole entry) above, with K303E counted along it

SMILES | Ki (Mu-type opioid receptor [1]) [nM] | Ki (Mu-type opioid receptor [2]) [nM] | Ki [3] [nM] | Ki [4] [nM] | Ki [5] [nM] | Ki [6] [nM] | Ki [7] [nM] | Ki (Mu-type opioid receptor [8]) [nM]
N=C(N)Nc1ccc2[nH]c3c(c2c1)C[C@@]1(O)[C@H]2Cc4ccc(O)c5c4[C@@]1(CCN2CC1CC1)[C@H]3O5 [GUANIDINONALTRINDOLE] | 0.09 | 0.5 | 46.2 | 1.1 | 3.9 | 0.03 | – | –
Oc1ccc2c3c1O[C@H]1c4[nH]c5ccccc5c4C[C@@]4(O)[C@@H](C2)N(CC2CC2)CC[C@]314 [NALTRINDOLE] | – | – | 0.19 | 1.82 | 42 | 1.23 | 25.5 | –
Oc1ccc2c3c1O[C@H]1c4[nH]c5c(c4C[C@@]4(O)[C@@H](C2)N(CC2CC2)CC[C@]314)C[C@@]1(O)[C@H]2Cc3ccc(O)c4c3[C@@]1(CCN2CC1CC1)[C@H]5O4 [NORBINALTORPHIMINE] | – | – | – | – | – | 1.39 | 0.07 | –
CN1CC[C@]23c4c5ccc(O)c4O[C@H]2C(=O)C2(Cc4ccccc4C2)C[C@@]3(O)[C@H]1C5 [SPIROINDANYLOXYMORPHONE] | 154 | 3.9 | 4.1 | 46.6 | 292 | 55 | 488 | 88.4

From ChEMBL document CHEMBL1134793, “Investigation of the selectivity of oxymorphone- and naltrexone-derived ligands via site-directed mutagenesis of opioid receptors: exploring the "address" recognition locus” (J Med Chem, 2001)
